Assays:
Human alphaherpesvirus 3 [1] = test: Evaluated for the anti-VZV, the concentration of compounds in uM required to reduce VZVTK-YS-R ( thymidine kinase-deficient strain ) plaque formation after 5 days in HEL cell cultures compared to untreated controls.; type: functional, organism-based; settings: Human alphaherpesvirus 3, tkys-r, 120 h
Human alphaherpesvirus 3 [2] = test: Evaluated for the anti-VZV, the concentration of compounds in uM required to reduce VZVTK-07 ( thymidine kinase-deficient strain ) plaque formation after 5 days in HEL cell cultures compared to untreated controls.; type: functional, organism-based; settings: Human alphaherpesvirus 3, tk-07, HEL, 120 h
Human alphaherpesvirus 3 [3] = test: Evaluated for the anti-VZV activity, the concentration of compounds in uM required to reduce VZV […] plaque formation after 5 days in HEL cell cultures compared to untreated controls.; type: functional, organism-based; settings: Human alphaherpesvirus 3, ys, 120 h
Human alphaherpesvirus 3 [4] = test: Evaluated for the anti-VZV activity, the concentration of compounds in uM required to reduce VZV OKA Plaque formation after 5 days in HEL cell cultures compared to untreated controls.; type: functional, organism-based; settings: Human alphaherpesvirus 3, oka, 120 h
How it was run: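 Confluent HEL fibroblasts infected with VZV at 20 PFU/well. Residual virus removed after 1-2 h adsorption. Cells then kept in MEM with 2% inactivated FCS, 1% L-glutamine and 0.3% sodium bicarbonate plus serial compound dilutions. OKA and YS strains are TK-competent; 07 and YS-R are TK-deficient.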

Human alphaherpesvirus 3 [5] = test: (§1) cytostatic concentration required to reduce the HEL cell number by 50%. after 5 days in the absence of virus; type: functional; settings: Human alphaherpesvirus 3, HEL, 120 h
How it was run: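 HEL cells in 96-well plates treated with graded compound concentrations without virus for 5 days. Cells then trypsinized and counted with a Coulter counter.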

Human alphaherpesvirus 3 [6] = test: (§2) Minimal cytotoxic concentration, the concentration required to cause a microscopically visible alteration of normal cell morphology.; type: functional
How it was run: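 Uninfected HEL cell cultures exposed to graded compound concentrations. Morphology inspected by microscope. MCC is the lowest concentration producing a visible change in normal cell morphology.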

Human alphaherpesvirus 3 [7] = test: Evaluated for the anti-VZV activity, the concentration of compounds in uM required to reduce VZV OKA plaque formation after 5 days in HEL cell cultures compared to untreated controls.; type: functional, organism-based; settings: Human alphaherpesvirus 3, oka, 120 h
How it was run: (§3)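 Confluent HEL fibroblasts infected with VZV at 20 PFU/well. Residual virus removed after 1-2 h adsorption. Cells then kept in MEM with 2% inactivated FCS, 1% L-glutamine and 0.3% sodium bicarbonate plus serial compound dilutions. […] OKA and YS strains are TK-competent; 07 and YS-R are TK-deficient.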

Human alphaherpesvirus 3 [8] = test: Evaluated for the anti-VZV, the concentration of compounds in uM required to reduce VZV TK-YS-R ( thymidine kinase-deficient strain ) plaque formation after 5 days in HEL cell cultures compared to untreated controls.; type: functional, organism-based; settings: Human alphaherpesvirus 3, ys-r, 120 h; how it was run: as §3
Human alphaherpesvirus 3 [9] = test: Evaluated for the anti-VZV activity, which is the concentration of compounds in uM required to reduce VZV YS plaque formation after 5 days in HEL cell cultures compared to untreated controls.; type: functional, organism-based; settings: Human alphaherpesvirus 3, ys, 120 h; how it was run: as §3
Human alphaherpesvirus 3 [10] = test: Evaluated for the anti-VZV activity, the concentration of compounds in uM required to reduce VZV TK-07 (thymidine kinase-deficient strain ) plaque formation after 5 days in HEL cell cultures compared to untreated controls.; settings: Human alphaherpesvirus 3, tk-07, HEL, 120 h
Human alphaherpesvirus 3 [11] = test: Evaluated for the anti-VZV activity, the concentration required to reduce VZV YS plaque formation after 5 days in HEL cell cultures compared to untreated controls.; type: functional, organism-based; settings: Human alphaherpesvirus 3, ys, 120 h; how it was run: as §3
Human alphaherpesvirus 3 [12] = test: Evaluated for the anti-VZV, the concentration required to reduce VZV TK -07 ( thymidine kinase-deficient strain ) plaque formation after 5 days in HEL cell cultures compared to untreated controls.; type: functional, organism-based; settings: Human alphaherpesvirus 3, tk-07, HEL, 120 h; how it was run: as §3
Human alphaherpesvirus 3 [13] = test: Evaluated for the anti-VZV, the concentration required to reduce VZVTK-YS-R ( thymidine kinase-deficient strain ) plaque formation after 5 days in HEL cell cultures compared to untreated controls.; type: functional, organism-based; settings: Human alphaherpesvirus 3, ys-r, 120 h; how it was run: as §3
Human alphaherpesvirus 3 [14] = test: Evaluated for the anti-VZV activity, the concentration required to reduce VZV OKA plaque formation after 5 days in HEL cell cultures compared to untreated controls.; type: functional, organism-based; settings: Human alphaherpesvirus 3, oka, 120 h; how it was run: as §3
Human alphaherpesvirus 3 [15] = test: as §1; type: functional; settings: Human alphaherpesvirus 3, t, 120 h
How it was run: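 HEL fibroblasts, grown in MEM with 10% inactivated FCS, 1% L-glutamine and 0.3% sodium bicarbonate, were treated in 96-well cultures with varying compound concentrations for 5 days without virus. Cells were then trypsinized and counted with a Coulter counter. The value is the concentration giving 50% reduction in cell number.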

Human alphaherpesvirus 3 [16] = test: as §2; type: functional; settings: Human alphaherpesvirus 3, t

| EC50 (Human alphaherpesvirus 3 [1]) [µM] | EC50 (Human alphaherpesvirus 3 [2]) [µM] | EC50 (Human alphaherpesvirus 3 [3]) [µM] | EC50 (Human alphaherpesvirus 3 [4]) [µM] | SMILES | CC50 (Human alphaherpesvirus 3 [5]) [µM] | MCC (Human alphaherpesvirus 3 [6]) [µM] | also measured |
| --- | --- | --- | --- | --- | --- | --- | --- |
| > 20 | > 20 | 0.027 | 0.04 | CCCCCCCCc1ccc(-c2cc3cn([C@H]4C[C@H](O)[C@@H](CO)O4)c(=O)nc3o2)cc1 | > 200 | > 20 | – |
| > 50 | > 50 | 0.024 | – | CCCCCCCCc1cc2cn([C@H]3C[C@H](O)[C@@H](CO)O3)c(=O)nc2o1 | > 50 | > 50 | EC50 (Human alphaherpesvirus 3 [7]): 0.008 µM |
| > 50 | > 50 | 0.5 | 0.5 | O=c1nc2oc(-c3ccc(Br)cc3)cc2cn1[C@H]1C[C@H](O)[C@@H](CO)O1 | – | 50 | – |

Continued, compound first:

| SMILES | EC50 (Human alphaherpesvirus 3 [1]) [µM] | EC50 (Human alphaherpesvirus 3 [2]) [µM] | EC50 (Human alphaherpesvirus 3 [3]) [µM] | EC50 (Human alphaherpesvirus 3 [4]) [µM] | CC50 (Human alphaherpesvirus 3 [5]) [µM] | MCC (Human alphaherpesvirus 3 [6]) [µM] | also measured |
| --- | --- | --- | --- | --- | --- | --- | --- |
| CCCCCCCCCCc1cc2cn([C@H]3C[C@H](O)[C@@H](CO)O3)c(=O)nc2o1 | > 50 | > 50 | 0.008 | 0.015 | > 50 | > 50 | – |
| O=c1nc2oc(-c3ccc(Cl)cc3)cc2cn1[C@H]1C[C@H](O)[C@@H](CO)O1 | > 50 | > 50 | 0.1 | 0.1 | – | 200 | – |
| CCCCCCCCCc1cc2cn([C@H]3C[C@H](O)[C@@H](CO)O3)c(=O)nc2o1 | > 200 | > 200 | 0.02 | 0.02 | > 200 | > 200 | – |
| Cc1ccc(-c2cc3cn([C@H]4C[C@H](O)[C@@H](CO)O4)c(=O)nc3o2)cc1 | – | – | – | – | > 200 | > 200 | EC50 (Human alphaherpesvirus 3 [8]): > 200 µM; EC50 (Human alphaherpesvirus 3 [9]): 0.06 µM; EC50 (Human alphaherpesvirus 3 [7]): 0.06 µM; EC50 (Human alphaherpesvirus 3 [10]): 103 µM |
| O=c1nc2oc(-c3ccccc3)cc2cn1[C@H]1C[C@H](O)[C@@H](CO)O1 | – | – | – | – | > 200 | > 200 | EC50 (Human alphaherpesvirus 3 [11]): 0.16 µM; EC50 (Human alphaherpesvirus 3 [12]): > 200 µM; EC50 (Human alphaherpesvirus 3 [13]): 162 µM; EC50 (Human alphaherpesvirus 3 [14]): 0.28 µM |
| Nc1nc2c(ncn2COCCO)c(=O)[nH]1 [ACYCLOVIR] | – | – | – | – | > 200 | > 200 | – |
| O=c1[nH]c(=O)n([C@H]2C[C@H](O)[C@@H](CO)O2)cc1/C=C/Br [BRIVUDINE] | > 150 | > 150 | 0.003 | 0.003 | – | – | CC50 (Human alphaherpesvirus 3 [15]): > 400 µM; MCC (Human alphaherpesvirus 3 [16]): > 400 µM |

— ChEMBL document CHEMBL1132955 (J Med Chem, 2000)
